Data from ChEMBL document CHEMBL3804779, “Novel free fatty acid receptor 1 (GPR40) agonists based on 1,3,4-thiadiazole-2-carboxamide scaffold” (Bioorg Med Chem, 2016).
Each block holds one molecule with its values, some of them ahead of it.

Experiments:
[1] = molecular target: Free fatty acid receptor 1 (Homo sapiens, UniProt O14842); assay: Agonist activity at human GPR40 expressed in CHO cells by calcium influx assay; format: functional, cell-based
Method in brief: (§1)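 CHO cells stably expressing the receptor (GPR40, GPR41, GPR43 or GPR120) plated 24 h before assay and loaded with calcium dye for 1 h. Calcium flux read on FLIPR Tetra. Agonist response taken as maximum fluorescence change over baseline. Concentration-response curves fitted for EC50. GW9508 run as positive control.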

[2] = molecular target: T1, Free fatty acid receptor 3 (Homo sapiens, UniProt O14843); assay: Agonist activity at human GPR41 (unknown origin) expressed in CHO cells by calcium influx assay; format: functional, cell-based; method in brief: as §1
T1 sequence (O14843 whole entry): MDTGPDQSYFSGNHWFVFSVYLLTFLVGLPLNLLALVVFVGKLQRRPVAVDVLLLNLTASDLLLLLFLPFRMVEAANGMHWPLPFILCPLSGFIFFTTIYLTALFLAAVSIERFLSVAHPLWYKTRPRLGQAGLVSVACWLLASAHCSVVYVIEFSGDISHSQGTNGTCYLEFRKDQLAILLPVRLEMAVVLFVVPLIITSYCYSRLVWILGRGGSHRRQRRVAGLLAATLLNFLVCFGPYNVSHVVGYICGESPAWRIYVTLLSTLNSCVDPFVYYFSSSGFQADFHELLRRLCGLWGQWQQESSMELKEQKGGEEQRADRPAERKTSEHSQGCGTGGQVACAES

[3] = molecular target: T2, Free fatty acid receptor 2 (Homo sapiens, UniProt O15552); assay: Agonist activity at human GPR43 (unknown origin) expressed in CHO cells by calcium influx assay; format: functional, cell-based; method in brief: as §1
T2 sequence (O15552 whole entry): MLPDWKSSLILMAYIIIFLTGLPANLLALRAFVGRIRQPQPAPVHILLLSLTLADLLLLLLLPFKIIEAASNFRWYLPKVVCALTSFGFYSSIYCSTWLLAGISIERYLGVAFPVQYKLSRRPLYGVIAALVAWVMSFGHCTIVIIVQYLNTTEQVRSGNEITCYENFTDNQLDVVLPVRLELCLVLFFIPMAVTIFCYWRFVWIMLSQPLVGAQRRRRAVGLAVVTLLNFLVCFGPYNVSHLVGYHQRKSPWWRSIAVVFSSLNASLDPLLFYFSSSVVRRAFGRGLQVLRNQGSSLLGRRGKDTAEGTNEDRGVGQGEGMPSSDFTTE

[4] = molecular target: T3, Free fatty acid receptor 4 (Homo sapiens, UniProt Q5NUL3); assay: Agonist activity at human GPR120 (unknown origin) expressed in CHO cells by calcium influx assay; format: functional, cell-based; method in brief: as §1
T3 sequence (Q5NUL3 whole entry): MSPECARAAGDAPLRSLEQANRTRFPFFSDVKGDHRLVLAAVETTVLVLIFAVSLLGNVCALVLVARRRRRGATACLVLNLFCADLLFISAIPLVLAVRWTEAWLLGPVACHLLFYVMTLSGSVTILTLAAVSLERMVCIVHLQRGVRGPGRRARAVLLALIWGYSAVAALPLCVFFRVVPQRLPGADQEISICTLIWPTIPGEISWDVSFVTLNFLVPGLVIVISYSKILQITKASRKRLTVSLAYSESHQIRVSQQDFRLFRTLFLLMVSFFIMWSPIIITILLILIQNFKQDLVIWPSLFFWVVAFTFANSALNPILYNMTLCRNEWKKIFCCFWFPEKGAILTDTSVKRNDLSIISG

[5] = Half life in mouse plasma at 1 uM by LC-MS/MS analysis; format: ADME
Method in brief: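 Compound at 1 uM (1% DMSO final) incubated in mouse plasma at 37 °C with shaking. Five time points sampled over 120 min, each quenched with acetonitrile and centrifuged. Supernatant analysed by LC-MS/MS for percentage remaining and T1/2. Verapamil and propantheline used as references.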

[6] = Protein binding in mouse plasma at 1 uM after 5 hrs by HPLC-MS/MS analysis; format: ADME, cell-free; conditions: read-out: PPB (converted)
Method in brief: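 Equilibrium dialysis (MWCO 12-14 kDa) of mouse plasma spiked at 1 uM (1% solvent final) against PBS pH 7.4, 37 °C, orbital shaking, 5 h, in quadruplicate. Chamber samples matrix-matched, precipitated with acetonitrile and analysed by HPLC-MS/MS. % bound = (1 − buffer/plasma peak area) × 100. Recovery checked against an undialyzed standard. Verapamil used as reference.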

[7] = Metabolic stability in BALB/c mouse liver microsomes at 2 uM after 40 mins by HPLC analysis; format: ADME
Method in brief: (§2)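 BALB/c male mouse liver microsomes (pooled, perfused livers) at 0.42 mg protein/ml in 100 mM phosphate buffer pH 7.4 with MgCl2 and an NADPH-regenerating system. Compound at 2 uM (1.6% solvent final) incubated at 37 °C in duplicate. Five time points over 40 min, quenched with acetonitrile and read by HPLC-MS/MS. Controls lacked NADPH. kel from ln(AUC) vs time regression; T1/2 = 0.693/kel; CLint scaled per mg microsomal protein.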

[8] = Distribution coefficient, log D of the compound at pH 7.4 by LC-MS/MS analysis; format: physicochemical; conditions: octanol/water
Method in brief: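 Shake-flask partitioning between n-octanol and PBS, run in duplicate. Compound added from 10 mM DMSO stock to pre-equilibrated phases, shaken 1 h and separated by centrifugation. Each phase diluted and quantified by LC-MS/MS. D calculated from peak areas corrected for dilution (100·So/Sp). Reference compound included.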

[9] = Intrinsic clearance in BALB/c mouse liver microsomes at 2 uM after 40 mins by HPLC analysis; format: ADME; conditions: read-out: CLH; method in brief: as §2
hERG (KCNH2) [10] = molecular target: T4, hERG (KCNH2) (Homo sapiens, UniProt Q12809); assay: Inhibition of human ERG expressed in cell membranes at 20 uM after 4 hrs by fluorescence polarization assay; conditions: cell membranes that express human ERG
T4 sequence (Q12809 whole entry): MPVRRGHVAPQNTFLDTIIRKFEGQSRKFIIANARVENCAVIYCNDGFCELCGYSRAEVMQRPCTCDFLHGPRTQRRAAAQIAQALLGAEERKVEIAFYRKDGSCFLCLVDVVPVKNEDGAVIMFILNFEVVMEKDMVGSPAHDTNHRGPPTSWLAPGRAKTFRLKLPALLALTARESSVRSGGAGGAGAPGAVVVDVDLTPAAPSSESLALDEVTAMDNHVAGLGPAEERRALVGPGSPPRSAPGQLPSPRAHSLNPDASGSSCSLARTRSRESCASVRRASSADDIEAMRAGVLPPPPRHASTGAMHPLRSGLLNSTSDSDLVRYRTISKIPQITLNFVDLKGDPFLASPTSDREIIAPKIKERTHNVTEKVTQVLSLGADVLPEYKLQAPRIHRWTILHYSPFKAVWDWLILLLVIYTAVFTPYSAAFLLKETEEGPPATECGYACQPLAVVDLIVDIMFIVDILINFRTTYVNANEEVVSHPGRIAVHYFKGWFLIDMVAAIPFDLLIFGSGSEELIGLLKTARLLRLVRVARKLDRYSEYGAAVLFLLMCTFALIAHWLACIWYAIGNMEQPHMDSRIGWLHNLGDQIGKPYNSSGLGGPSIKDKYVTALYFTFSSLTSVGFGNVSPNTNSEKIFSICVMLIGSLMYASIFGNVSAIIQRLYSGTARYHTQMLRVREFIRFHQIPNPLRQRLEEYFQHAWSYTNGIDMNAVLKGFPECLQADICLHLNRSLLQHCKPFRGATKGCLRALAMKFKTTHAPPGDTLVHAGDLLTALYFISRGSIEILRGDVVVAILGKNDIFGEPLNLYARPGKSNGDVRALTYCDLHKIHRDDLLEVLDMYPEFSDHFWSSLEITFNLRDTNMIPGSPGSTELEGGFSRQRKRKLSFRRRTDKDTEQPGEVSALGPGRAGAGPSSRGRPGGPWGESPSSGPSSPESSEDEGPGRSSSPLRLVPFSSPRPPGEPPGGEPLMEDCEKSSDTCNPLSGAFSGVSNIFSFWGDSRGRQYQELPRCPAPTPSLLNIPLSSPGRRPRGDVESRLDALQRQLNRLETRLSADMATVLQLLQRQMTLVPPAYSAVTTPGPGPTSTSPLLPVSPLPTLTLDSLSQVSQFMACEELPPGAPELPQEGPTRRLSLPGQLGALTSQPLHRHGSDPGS
Method in brief: (§3)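 Predictor hERG fluorescence polarization kit used per manufacturer's protocol. hERG-containing cell membranes incubated with fluorescent tracer and test compound at 1, 5 or 20 uM for 4 h.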

hERG (KCNH2) [11] = molecular target: T4, hERG (KCNH2); assay: Inhibition of human ERG expressed in cell membranes at 5 uM after 4 hrs by fluorescence polarization assay; conditions: cell membranes that express human ERG; method in brief: as §3
hERG (KCNH2) [12] = molecular target: T4, hERG (KCNH2); assay: Inhibition of human ERG expressed in cell membranes at 1 uM after 4 hrs by fluorescence polarization assay; conditions: cell membranes that express human ERG; method in brief: as §3
CYP1A2 = molecular target: T5, CYP1A2 (Homo sapiens, UniProt P05177); assay: Inhibition of CYP1A2 (unknown origin) at 20 uM by P450-glo assay; format: ADME
T5 sequence (P05177 whole entry): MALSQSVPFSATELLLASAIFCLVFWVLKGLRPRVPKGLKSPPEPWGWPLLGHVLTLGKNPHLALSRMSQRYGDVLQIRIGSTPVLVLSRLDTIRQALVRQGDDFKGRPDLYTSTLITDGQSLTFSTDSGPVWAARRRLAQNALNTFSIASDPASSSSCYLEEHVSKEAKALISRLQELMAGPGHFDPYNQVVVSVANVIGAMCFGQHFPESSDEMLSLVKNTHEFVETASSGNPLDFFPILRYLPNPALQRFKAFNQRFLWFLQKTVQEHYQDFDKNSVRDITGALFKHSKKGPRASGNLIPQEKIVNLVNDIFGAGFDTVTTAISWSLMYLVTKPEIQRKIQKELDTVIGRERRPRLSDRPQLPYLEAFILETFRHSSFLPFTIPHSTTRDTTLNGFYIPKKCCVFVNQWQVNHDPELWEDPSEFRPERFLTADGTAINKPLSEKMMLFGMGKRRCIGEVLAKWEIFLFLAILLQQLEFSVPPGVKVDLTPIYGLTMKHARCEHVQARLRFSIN
Method in brief: (§4)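 P450-Glo luminescent assay run per manufacturer's protocol. Each CYP isoform incubated with its luminogenic substrate and test compound at 20 uM (0.25% DMSO final), in quadruplicate. Control membranes without CYP served as baseline.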

CYP2C9 = CYP2C9 (Homo sapiens, UniProt P11712); assay: Inhibition of CYP2C9 (unknown origin) at 20 uM by P450-glo assay; format: ADME; method in brief: as §4
Sequence of CYP2C9 (P11712 whole entry): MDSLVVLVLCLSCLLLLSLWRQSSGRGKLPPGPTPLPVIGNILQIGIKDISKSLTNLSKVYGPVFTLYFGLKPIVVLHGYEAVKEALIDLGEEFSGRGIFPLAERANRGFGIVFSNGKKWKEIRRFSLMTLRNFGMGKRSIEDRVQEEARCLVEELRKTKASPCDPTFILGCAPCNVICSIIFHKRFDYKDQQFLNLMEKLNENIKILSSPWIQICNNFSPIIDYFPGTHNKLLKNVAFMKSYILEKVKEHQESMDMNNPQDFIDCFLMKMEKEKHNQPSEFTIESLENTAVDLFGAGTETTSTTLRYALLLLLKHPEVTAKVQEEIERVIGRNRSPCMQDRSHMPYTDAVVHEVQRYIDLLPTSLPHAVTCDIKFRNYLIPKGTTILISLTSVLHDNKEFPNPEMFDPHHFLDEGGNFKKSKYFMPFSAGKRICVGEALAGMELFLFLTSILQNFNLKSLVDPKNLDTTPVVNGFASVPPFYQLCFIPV

CYP2C19 = CYP2C19 (Homo sapiens, UniProt P33261); assay: Inhibition of CYP2C19 (unknown origin) at 20 uM by P450-glo assay; format: ADME; method in brief: as §4
Sequence of CYP2C19 (P33261 whole entry): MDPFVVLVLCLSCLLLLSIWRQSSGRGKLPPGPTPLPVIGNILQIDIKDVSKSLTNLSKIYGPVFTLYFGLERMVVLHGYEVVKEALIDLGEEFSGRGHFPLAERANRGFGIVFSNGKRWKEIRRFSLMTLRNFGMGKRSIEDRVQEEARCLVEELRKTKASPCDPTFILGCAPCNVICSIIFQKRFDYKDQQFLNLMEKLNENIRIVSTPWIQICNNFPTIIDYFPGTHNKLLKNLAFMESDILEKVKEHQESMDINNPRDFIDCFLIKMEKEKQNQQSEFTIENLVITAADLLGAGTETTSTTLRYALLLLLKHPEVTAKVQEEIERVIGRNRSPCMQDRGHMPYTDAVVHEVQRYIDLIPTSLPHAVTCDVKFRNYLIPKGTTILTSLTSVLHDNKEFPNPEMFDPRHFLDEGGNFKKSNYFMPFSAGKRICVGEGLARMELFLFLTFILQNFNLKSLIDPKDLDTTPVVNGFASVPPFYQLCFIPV

CYP2D6 = CYP2D6 (Homo sapiens, UniProt P10635); assay: Inhibition of CYP2D6 (unknown origin) at 20 uM by P450-glo assay; format: ADME; method in brief: as §4
Sequence of CYP2D6 (P10635 whole entry): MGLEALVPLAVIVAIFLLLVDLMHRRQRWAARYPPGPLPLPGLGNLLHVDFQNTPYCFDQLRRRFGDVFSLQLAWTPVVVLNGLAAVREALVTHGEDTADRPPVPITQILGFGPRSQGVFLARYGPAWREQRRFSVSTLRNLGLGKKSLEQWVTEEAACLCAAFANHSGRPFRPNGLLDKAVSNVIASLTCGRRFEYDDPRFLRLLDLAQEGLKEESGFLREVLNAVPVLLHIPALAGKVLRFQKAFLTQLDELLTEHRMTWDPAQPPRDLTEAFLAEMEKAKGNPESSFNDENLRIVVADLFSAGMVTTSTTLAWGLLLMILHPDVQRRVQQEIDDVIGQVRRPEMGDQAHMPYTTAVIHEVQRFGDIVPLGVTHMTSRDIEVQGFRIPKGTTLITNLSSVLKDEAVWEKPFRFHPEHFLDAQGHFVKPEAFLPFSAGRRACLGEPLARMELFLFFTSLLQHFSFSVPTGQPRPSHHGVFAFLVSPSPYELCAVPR

CYP3A4 = CYP3A4 (Homo sapiens, UniProt P08684); assay: Inhibition of CYP3A4 (unknown origin) at 20 uM by P450-glo assay; format: ADME
Sequence of CYP3A4 (P08684 whole entry): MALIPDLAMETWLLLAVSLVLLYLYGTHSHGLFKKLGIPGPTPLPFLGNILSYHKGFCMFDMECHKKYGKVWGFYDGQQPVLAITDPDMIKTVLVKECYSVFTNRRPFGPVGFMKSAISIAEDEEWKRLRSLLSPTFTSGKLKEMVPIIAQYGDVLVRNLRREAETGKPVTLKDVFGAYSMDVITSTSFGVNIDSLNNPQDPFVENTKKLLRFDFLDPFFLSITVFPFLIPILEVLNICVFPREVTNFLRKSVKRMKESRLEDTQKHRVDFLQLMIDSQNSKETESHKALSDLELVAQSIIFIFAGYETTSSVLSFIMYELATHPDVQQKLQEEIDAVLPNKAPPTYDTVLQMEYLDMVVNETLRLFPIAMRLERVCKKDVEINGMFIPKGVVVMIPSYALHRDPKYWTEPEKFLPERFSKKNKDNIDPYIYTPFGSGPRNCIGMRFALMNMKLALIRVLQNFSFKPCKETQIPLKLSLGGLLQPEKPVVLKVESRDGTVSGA

Sequence of Free fatty acid receptor 1 (O14842 whole entry): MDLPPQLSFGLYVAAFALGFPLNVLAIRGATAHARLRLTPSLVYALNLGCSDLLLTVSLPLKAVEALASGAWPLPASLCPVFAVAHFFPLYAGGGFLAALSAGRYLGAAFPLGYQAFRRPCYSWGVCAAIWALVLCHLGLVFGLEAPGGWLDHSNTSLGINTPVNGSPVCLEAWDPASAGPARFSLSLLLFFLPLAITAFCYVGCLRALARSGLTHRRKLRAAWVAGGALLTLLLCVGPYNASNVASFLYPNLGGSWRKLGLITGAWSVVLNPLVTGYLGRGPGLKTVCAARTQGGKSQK

SMILES: O=C(O)CCc1nnc(C(=O)Nc2cccc(-c3ccc(F)cc3)c2)s1
- EC50 [1]: 1280 nM
- EC50 [2]: > 10000 nM
- EC50 [3]: > 10000 nM
- EC50 [4]: > 10000 nM
- half-life at 1 µM [5]: > 240 min
- fraction unbound at 5 h, 1 µM [6]: 0.059
- half-life at 2 µM [7]: 209 min
- logD [8]: 0.96
- microsomal CLint at 2 µM [9]: 8 µL/min/mg
- inhibition at 4 h, 20 µM (hERG (KCNH2) [10]): -1%
- inhibition at 4 h, 5 µM (hERG (KCNH2) [11]): -1%
- inhibition at 4 h, 1 µM (hERG (KCNH2) [12]): -6%
- inhibition at 20 µM (CYP1A2): 47.2%
- inhibition at 20 µM (CYP2C9): -1.9%
- inhibition at 20 µM (CYP2C19): 25.2%
- inhibition at 20 µM (CYP2D6): 11.8%
- inhibition at 20 µM (CYP3A4): -5.1%

SMILES: O=C(O)CCc1ccc(OCc2nnc(C(=O)Nc3ccc(F)c(F)c3)s2)cc1
- EC50 [1]: 580 nM
- EC50 [2]: > 10000 nM
- EC50 [3]: > 10000 nM
- EC50 [4]: > 10000 nM

SMILES: O=C(O)CCc1ccc(OCc2nnc(C(=O)Nc3ccc(Cl)cc3)s2)cc1
- EC50 [1]: 3690 nM

SMILES: Cc1cccc(NC(=O)c2nnc(COc3ccc(CCC(=O)O)cc3)s2)c1
- EC50 [1]: 1770 nM

The remaining molecules from weak to strong by EC50 [1], led by results:

- EC50 [1]: 4680 nM
SMILES: COc1cccc(NC(=O)c2nnc(COc3ccc(CCC(=O)O)cc3)s2)c1

- EC50 [1]: 1520 nM
SMILES: Cc1ccccc1NC(=O)c1nnc(COc2ccc(CCC(=O)O)cc2)s1

- EC50 [1]: 1190 nM
SMILES: O=C(O)CCc1ccc(OCc2nnc(C(=O)Nc3cccc(F)c3)s2)cc1

- EC50 [1]: 1060 nM
SMILES: O=C(O)CCc1ccc(OCc2nnc(C(=O)Nc3ccccc3)s2)cc1

- EC50 [1]: 580 nM
- EC50 [2]: > 10000 nM
- EC50 [3]: > 10000 nM
- EC50 [4]: > 10000 nM
- half-life at 1 µM [5]: 20.4 min
- half-life at 2 µM [7]: 6.9 min
- logD [8]: 0.95
- microsomal CLint at 2 µM [9]: 241 µL/min/mg
- inhibition at 20 µM (CYP1A2): 18.8%
- inhibition at 20 µM (CYP2C9): 12.8%
- inhibition at 20 µM (CYP2C19): -3.3%
- inhibition at 20 µM (CYP2D6): 6.6%
- inhibition at 20 µM (CYP3A4): -28.7%
SMILES: O=C(O)CCc1ccc(OCc2nnc(C(=O)Nc3ccccc3F)s2)cc1
- inhibition at 4 h, 20 µM (hERG (KCNH2) [10]): 4%
- inhibition at 4 h, 5 µM (hERG (KCNH2) [11]): -7%
- inhibition at 4 h, 1 µM (hERG (KCNH2) [12]): 9%
